Calls of active or inactive are those of the source. The rule behind the calls is not given here.

Broadly, the inhibition is how much of the control response was suppressed.

For data set [1], the target named is Metabotropic glutamate receptor 4 (Rattus norvegicus) (UniProt P31423). As to the kind of experiment: Displacement of [3H]ML128 from rat mGlu4 receptor expressed in CHO cells at 10 uM after 30 mins by liquid scintillation counting analysis. Type of data set: cell-based. The method in brief: (§1)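 Whole freshly harvested CHO cells stably expressing rat mGlu4 (G418-selected), 50 000 per tube, incubated with 10 nM [3H]1 plus competitor (0.01 nM–10 μM) 30 min at room temperature. Cells pelleted at 4 °C, washed three times with cold medium, lysed in 0.5% NaOH at 56 °C, then counted by liquid scintillation. Nonspecific binding defined with 10 μM unlabeled 1. Triplicates.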
For orientation: Displacement assays read how much labelled ligand stays bound in the presence of the test substance.

Data set [2] addresses Metabotropic glutamate receptor 4 (Rattus norvegicus, UniProt P31423). As to the kind of experiment: Displacement of [3H]ML128 from rat mGlu4 receptor expressed in CHO cells after 30 mins by liquid scintillation counting analysis. Type of data set: cell-based. The method in brief:
as §1

Data set [3] has as its system Striatum. As to the kind of experiment: Drug uptake in Sprague-Dawley rat striatum at 37 MBq, iv administered 5 mins post MTEP.HCl challenge measured after 20 mins by PET imaging analysis. Type of data set: ADME, organism-based. The settings on record: in vivo. The method in brief: (§2)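 Male Sprague–Dawley rats under 1.0–1.5% isoflurane/nitrous oxide received [18F]3 (37 MBq) via tail-vein catheter. Dynamic PET was acquired for 60 min, followed by CT for anatomy and attenuation correction. Regional brain time–activity curves were generated. For blocking, animals were given iv 5 min before tracer either 2·HCl 10 mg/kg in saline with 10% ethanol and 10% Tween20 (n = 4) or MTEP·HCl 10 mg/kg in 0.9% saline (n = 3).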

Data set [4] concerns Striatum (Macaca mulatta). Nature of the data set: Drug uptake in rhesus monkey striatum at 189 MBq, iv after 3 mins by PET imaging analysis. The settings on record: in vivo, 0.05 h.
Data set [5] in a line: Drug metabolism in iv dosed Sprague-Dawley rat blood after 5 mins. The settings on record: read-out: Drug metabolism. The data set is classed as ADME, organism-based.
Data set [6] can be described thus: Drug metabolism in iv dosed rhesus monkey blood after 5 mins. The settings on record: in vivo.
Data set [7] can be described thus: Drug uptake in rhesus monkey cerebellum at 189 MBq, iv after 40 mins by PET imaging analysis. The settings on record: in vivo.
Data set [8] concerns Thalamus (Macaca mulatta). Nature of the data set: Drug uptake in rhesus monkey thalamus at 189 MBq, iv after 3 mins by PET imaging analysis. The settings on record: in vivo, 0.05 h.
For data set [9], the system named is Hippocampus (Macaca mulatta). Nature of the data set: Drug uptake in rhesus monkey hippocampus at 189 MBq, iv after 20 mins by PET imaging analysis. The settings on record: in vivo.
Data set [10] has as its system Striatum (Macaca mulatta). Nature of the data set: Drug uptake in rhesus monkey striatum at 189 MBq, iv after 40 mins by PET imaging analysis. The settings on record: in vivo.
Data set [11] deals with Cerebellum (Macaca mulatta). As to the kind of experiment: Drug uptake in rhesus monkey cerebellum at 189 MBq, iv after 3 mins by PET imaging analysis. The settings on record: in vivo, 0.05 h.
Data set [12] deals with Thalamus (Macaca mulatta). As to the kind of experiment: Drug uptake in rhesus monkey thalamus at 189 MBq, iv after 20 mins by PET imaging analysis. The settings on record: in vivo.
Data set [13] deals with Hippocampus (Macaca mulatta). Nature of the data set: Drug uptake in rhesus monkey hippocampus at 189 MBq, iv after 3 mins by PET imaging analysis. The settings on record: in vivo, 0.05 h.
The subject of data set [14] is Thalamus (Macaca mulatta). As to the kind of experiment: Drug uptake in rhesus monkey thalamus at 189 MBq, iv after 40 mins by PET imaging analysis. The settings on record: in vivo.
The test system of data set [15] is Brain. Nature of the data set: Drug uptake in Sprague-Dawley rat whole brain at 37 MBq, iv after 20 mins by PET imaging analysis. The data set is classed as ADME, organism-based. The settings on record: in vivo. In a few lines:
as §2

For data set [16], the system named is Hippocampus. As to the kind of experiment: Drug uptake in Sprague-Dawley rat hippocampus at 37 MBq, iv administered 5 mins post MTEP.HCl challenge measured after 20 mins by PET imaging analysis. The settings on record: in vivo. Type of data set: ADME, organism-based. In a few lines: as §2
Data set [17] has as its system Cerebellum (Macaca mulatta). Nature of the data set: Drug uptake in rhesus monkey cerebellum at 189 MBq, iv after 20 mins by PET imaging analysis. The settings on record: in vivo.
Data set [18] concerns Brain. As to the kind of experiment: Drug uptake in Sprague-Dawley rat whole brain at 37 MBq, iv administered 5 mins post MTEP.HCl challenge measured after 20 mins by PET imaging analysis. The settings on record: in vivo. The data set is classed as ADME, organism-based. In a few lines: as §2
The test system of data set [19] is Cortex. As to the kind of experiment: Drug uptake in Sprague-Dawley rat cortex at 37 MBq, iv administered 5 mins post MTEP.HCl challenge measured after 20 mins by PET imaging analysis. The data set is classed as ADME, organism-based. The settings on record: in vivo. The method in brief: as §2
Data set [20] deals with Cortex. Nature of the data set: Drug uptake in Sprague-Dawley rat cortex at 37 MBq, iv after 20 mins by PET imaging analysis. Type of data set: ADME, organism-based. The settings on record: in vivo. The method in brief: as §2
Data set [21] has as its system Striatum. As to the kind of experiment: Drug uptake in Sprague-Dawley rat striatum at 37 MBq, iv administered 5 mins post N-(3-(difluoromethoxy)phenyl)-2-picolinamide hydrochloride challenge measured after 20 mins by PET imaging analysis. The data set is classed as ADME, organism-based. The settings on record: in vivo. The method in brief:
as §2

The test system of data set [22] is Thalamus. Nature of the data set: Drug uptake in Sprague-Dawley rat thalamus at 37 MBq, iv after 20 mins by PET imaging analysis. The data set is classed as ADME, organism-based. The settings on record: in vivo. In a few lines:
as §2

Another data set concerns Macaca mulatta. Nature of the data set: Drug uptake in rhesus monkey hippocampus at 189 MBq, iv after 40 mins by PET imaging analysis. The settings on record: in vivo.
Data set [23] deals with Cortex. Nature of the data set: Drug uptake in Sprague-Dawley rat cortex at 37 MBq, iv administered 5 mins post N-(3-(difluoromethoxy)phenyl)-2-picolinamide hydrochloride challenge measured after 20 mins by PET imaging analysis. Type of data set: ADME, organism-based. The settings on record: in vivo. The method in brief:
as §2

Data set [24] has as its system Striatum. Nature of the data set: Drug uptake in Sprague-Dawley rat striatum at 37 MBq, iv after 20 mins by PET imaging analysis. The data set is classed as ADME, organism-based. The settings on record: in vivo. The method in brief: as §2
Data set [25] deals with Cerebellum. As to the kind of experiment: Drug uptake in Sprague-Dawley rat cerebellum at 37 MBq, iv administered 5 mins post MTEP.HCl challenge measured after 20 mins by PET imaging analysis. Type of data set: ADME, organism-based. The settings on record: in vivo. In a few lines: as §2
The test system of data set [26] is Hippocampus. As to the kind of experiment: Drug uptake in Sprague-Dawley rat hippocampus at 37 MBq, iv after 20 mins by PET imaging analysis. The settings on record: in vivo. The data set is classed as ADME, organism-based. In a few lines: as §2
Data set [27] has as its system Brain. As to the kind of experiment: Drug uptake in Sprague-Dawley rat whole brain at 37 MBq, iv administered 5 mins post N-(3-(difluoromethoxy)phenyl)-2-picolinamide hydrochloride challenge measured after 20 mins by PET imaging analysis. The data set is classed as ADME, organism-based. The settings on record: in vivo. The method in brief:
as §2

For data set [28], the system named is Thalamus. Nature of the data set: Drug uptake in Sprague-Dawley rat thalamus at 37 MBq, iv administered 5 mins post N-(3-(difluoromethoxy)phenyl)-2-picolinamide hydrochloride challenge measured after 20 mins by PET imaging analysis. The data set is classed as ADME, organism-based. The settings on record: in vivo. In a few lines: as §2
Data set [29] has as its system Striatum (Macaca mulatta). Nature of the data set: Drug uptake in rhesus monkey striatum at 189 MBq, iv after 20 mins by PET imaging analysis. The settings on record: in vivo.
The subject of data set [30] is Cerebellum. As to the kind of experiment: Drug uptake in Sprague-Dawley rat cerebellum at 37 MBq, iv administered 5 mins post N-(3-(difluoromethoxy)phenyl)-2-picolinamide hydrochloride challenge measured after 20 mins by PET imaging analysis. Type of data set: ADME, organism-based. The settings on record: in vivo. In a few lines: as §2
Data set [31] has as its system Thalamus. Nature of the data set: Drug uptake in Sprague-Dawley rat thalamus at 37 MBq, iv administered 5 mins post MTEP.HCl challenge measured after 20 mins by PET imaging analysis. Type of data set: ADME, organism-based. The settings on record: in vivo. In a few lines:
as §2

In data set [32] the test system is Cerebellum. As to the kind of experiment: Drug uptake in Sprague-Dawley rat cerebellum at 37 MBq, iv after 20 mins by PET imaging analysis. Type of data set: ADME, organism-based. The settings on record: in vivo. In a few lines:
as §2

In data set [33] the test system is Hippocampus. Nature of the data set: Drug uptake in Sprague-Dawley rat hippocampus at 37 MBq, iv administered 5 mins post N-(3-(difluoromethoxy)phenyl)-2-picolinamide hydrochloride challenge measured after 20 mins by PET imaging analysis. Type of data set: ADME, organism-based. The settings on record: in vivo. The method in brief:
as §2

Data set [34] addresses Metabotropic glutamate receptor 5 (Homo sapiens) (UniProt P41594). Nature of the data set: Activity at human mGlu5 receptor expressed in CHO cells after 45 mins by intracellular inositol phosphates accumulation assay.
Data set [35] addresses Metabotropic glutamate receptor 1 (Homo sapiens) (UniProt Q13255). Nature of the data set: Activity at human mGlu1 receptor expressed in CHO cells after 45 mins by intracellular inositol phosphates accumulation assay.
The target of data set [36] is Metabotropic glutamate receptor 8 (Homo sapiens) (UniProt O00222). As to the kind of experiment: Binding affinity to human mGlu8 receptor.
Sequence of Metabotropic glutamate receptor 8 (Homo sapiens) (O00222 whole entry): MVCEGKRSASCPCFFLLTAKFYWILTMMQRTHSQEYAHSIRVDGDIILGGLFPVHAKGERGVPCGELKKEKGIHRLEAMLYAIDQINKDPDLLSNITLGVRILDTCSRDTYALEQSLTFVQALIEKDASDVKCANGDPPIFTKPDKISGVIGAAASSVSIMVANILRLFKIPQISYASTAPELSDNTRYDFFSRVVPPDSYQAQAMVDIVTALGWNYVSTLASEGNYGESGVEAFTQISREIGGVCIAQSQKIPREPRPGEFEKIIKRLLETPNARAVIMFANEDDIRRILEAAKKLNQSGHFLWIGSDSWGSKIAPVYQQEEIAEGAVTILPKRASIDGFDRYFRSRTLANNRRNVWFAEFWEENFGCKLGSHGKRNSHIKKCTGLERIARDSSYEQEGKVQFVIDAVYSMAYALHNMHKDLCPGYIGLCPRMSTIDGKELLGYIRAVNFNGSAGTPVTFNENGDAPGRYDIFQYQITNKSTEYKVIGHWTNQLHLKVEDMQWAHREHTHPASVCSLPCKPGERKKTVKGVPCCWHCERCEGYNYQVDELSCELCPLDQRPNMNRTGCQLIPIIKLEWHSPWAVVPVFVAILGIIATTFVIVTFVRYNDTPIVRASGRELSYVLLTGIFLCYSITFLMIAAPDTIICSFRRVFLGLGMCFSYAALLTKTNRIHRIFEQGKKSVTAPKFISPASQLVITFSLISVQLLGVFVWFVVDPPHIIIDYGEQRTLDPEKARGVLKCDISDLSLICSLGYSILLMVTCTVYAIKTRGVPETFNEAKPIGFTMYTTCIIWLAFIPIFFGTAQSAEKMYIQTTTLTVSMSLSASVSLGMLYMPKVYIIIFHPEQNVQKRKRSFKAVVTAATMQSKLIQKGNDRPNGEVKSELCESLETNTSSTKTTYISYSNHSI

Sequence of Metabotropic glutamate receptor 4 (P31423 whole entry): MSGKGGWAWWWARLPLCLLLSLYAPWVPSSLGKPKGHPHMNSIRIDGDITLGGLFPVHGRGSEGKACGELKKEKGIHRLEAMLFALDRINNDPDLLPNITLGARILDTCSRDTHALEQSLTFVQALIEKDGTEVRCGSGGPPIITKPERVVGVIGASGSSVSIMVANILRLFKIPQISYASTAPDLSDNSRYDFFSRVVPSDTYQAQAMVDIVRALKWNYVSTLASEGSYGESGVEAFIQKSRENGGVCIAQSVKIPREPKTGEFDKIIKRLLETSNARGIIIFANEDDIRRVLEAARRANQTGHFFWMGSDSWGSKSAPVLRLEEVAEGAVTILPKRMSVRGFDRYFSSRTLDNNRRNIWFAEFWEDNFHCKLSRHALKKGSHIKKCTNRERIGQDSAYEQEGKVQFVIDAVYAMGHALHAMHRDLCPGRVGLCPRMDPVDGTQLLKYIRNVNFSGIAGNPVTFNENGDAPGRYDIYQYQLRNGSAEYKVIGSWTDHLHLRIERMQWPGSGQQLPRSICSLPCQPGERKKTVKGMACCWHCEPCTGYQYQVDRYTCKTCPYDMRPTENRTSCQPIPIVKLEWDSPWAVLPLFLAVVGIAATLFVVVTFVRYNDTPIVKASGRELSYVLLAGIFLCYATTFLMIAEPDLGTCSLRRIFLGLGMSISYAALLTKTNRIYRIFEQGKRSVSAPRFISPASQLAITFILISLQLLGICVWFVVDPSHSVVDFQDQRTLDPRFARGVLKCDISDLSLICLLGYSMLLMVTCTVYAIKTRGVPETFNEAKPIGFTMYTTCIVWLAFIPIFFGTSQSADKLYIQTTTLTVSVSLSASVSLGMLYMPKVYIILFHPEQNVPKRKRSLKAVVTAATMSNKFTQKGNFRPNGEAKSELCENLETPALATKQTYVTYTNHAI
Sequence of Metabotropic glutamate receptor 4 (Rattus norvegicus) (P31423 whole entry): as above
Sequence of Metabotropic glutamate receptor 1 (Homo sapiens) (Q13255 19-1194 limits assumed): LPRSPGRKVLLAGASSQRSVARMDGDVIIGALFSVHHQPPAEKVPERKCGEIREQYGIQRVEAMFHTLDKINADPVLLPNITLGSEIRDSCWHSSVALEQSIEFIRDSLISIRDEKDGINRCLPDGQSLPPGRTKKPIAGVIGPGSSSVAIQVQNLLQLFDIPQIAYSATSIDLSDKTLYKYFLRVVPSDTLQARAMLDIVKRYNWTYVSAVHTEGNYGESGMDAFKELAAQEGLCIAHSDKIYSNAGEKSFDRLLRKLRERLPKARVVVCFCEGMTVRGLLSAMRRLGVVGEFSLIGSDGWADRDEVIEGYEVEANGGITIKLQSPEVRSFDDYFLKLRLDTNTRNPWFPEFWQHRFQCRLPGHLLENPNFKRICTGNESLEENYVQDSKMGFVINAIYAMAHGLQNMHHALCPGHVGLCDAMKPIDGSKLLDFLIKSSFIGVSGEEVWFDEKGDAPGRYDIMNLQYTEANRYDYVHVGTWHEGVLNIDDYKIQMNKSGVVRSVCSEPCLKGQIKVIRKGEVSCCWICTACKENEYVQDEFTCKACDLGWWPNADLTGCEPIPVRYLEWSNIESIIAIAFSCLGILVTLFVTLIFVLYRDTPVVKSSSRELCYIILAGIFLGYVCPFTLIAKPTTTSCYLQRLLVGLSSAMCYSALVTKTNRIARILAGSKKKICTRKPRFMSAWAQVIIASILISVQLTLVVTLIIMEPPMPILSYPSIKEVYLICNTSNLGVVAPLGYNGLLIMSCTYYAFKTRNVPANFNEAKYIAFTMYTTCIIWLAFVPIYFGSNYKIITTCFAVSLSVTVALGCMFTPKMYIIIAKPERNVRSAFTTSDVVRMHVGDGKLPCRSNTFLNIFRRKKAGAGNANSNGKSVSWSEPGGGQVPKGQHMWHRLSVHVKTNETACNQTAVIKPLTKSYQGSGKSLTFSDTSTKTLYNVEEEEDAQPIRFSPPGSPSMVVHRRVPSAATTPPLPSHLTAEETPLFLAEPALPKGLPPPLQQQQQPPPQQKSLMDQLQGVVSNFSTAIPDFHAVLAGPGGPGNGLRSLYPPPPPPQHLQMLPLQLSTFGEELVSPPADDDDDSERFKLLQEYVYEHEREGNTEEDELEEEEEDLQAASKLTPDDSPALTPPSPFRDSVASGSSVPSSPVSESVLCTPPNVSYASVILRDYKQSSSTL
Sequence of Metabotropic glutamate receptor 5 (Homo sapiens) (P41594 21-1212 limits assumed): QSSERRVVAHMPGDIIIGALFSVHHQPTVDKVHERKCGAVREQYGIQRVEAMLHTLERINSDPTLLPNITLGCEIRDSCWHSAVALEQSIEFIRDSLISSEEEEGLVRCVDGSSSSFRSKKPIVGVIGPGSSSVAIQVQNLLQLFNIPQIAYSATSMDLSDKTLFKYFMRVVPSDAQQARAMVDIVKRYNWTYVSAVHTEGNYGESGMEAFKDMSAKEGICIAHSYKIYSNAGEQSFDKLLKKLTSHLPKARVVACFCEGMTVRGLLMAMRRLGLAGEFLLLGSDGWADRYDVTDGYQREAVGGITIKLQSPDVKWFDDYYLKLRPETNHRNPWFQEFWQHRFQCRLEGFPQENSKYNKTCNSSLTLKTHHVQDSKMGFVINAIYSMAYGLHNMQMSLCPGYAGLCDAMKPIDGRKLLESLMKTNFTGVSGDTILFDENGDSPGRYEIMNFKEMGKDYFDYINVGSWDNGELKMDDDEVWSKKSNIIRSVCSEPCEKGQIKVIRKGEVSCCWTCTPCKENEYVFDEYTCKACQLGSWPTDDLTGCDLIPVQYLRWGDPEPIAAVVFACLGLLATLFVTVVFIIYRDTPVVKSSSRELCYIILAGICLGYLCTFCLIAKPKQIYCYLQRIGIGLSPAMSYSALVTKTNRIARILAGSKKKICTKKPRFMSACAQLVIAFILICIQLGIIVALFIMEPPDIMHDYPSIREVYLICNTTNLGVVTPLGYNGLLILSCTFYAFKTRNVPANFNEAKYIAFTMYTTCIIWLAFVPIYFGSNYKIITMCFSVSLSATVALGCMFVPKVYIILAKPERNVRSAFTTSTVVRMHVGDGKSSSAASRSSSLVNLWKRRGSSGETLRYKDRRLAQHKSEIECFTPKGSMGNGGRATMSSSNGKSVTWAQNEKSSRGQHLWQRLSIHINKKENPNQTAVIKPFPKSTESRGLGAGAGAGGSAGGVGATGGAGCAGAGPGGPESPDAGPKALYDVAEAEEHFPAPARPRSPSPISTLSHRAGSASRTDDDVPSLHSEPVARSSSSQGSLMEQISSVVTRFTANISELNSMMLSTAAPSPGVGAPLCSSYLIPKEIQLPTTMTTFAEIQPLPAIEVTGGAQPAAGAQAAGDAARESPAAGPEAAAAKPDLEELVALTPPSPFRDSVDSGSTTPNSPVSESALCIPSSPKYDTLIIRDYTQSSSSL

In data set [1], `O=C(Nc1cccc(OC(F)F)c1)c1ccccn1` yielded an inhibition of 99.1%.
The molecule `Cc1cccc2c1C(=O)N(c1ccc(NC(=O)c3ccccn3)cc1Cl)C2=O` showed an inhibition in [1] of 99.4%. Besides, the IC50 in data set [2] (read-out: IC50) stood at 0.0042 µM.
For the molecule `O=C(Nc1ccc(N2C(=O)c3cccc([18F])c3C2=O)c(Cl)c1)c1ccccn1`, the Drug uptake entry is “Active” in the data set on Striatum [3]; “Active” in [4]; “Active” in data set [7]; “Active” in data set [8]; 50% in data set [9]; “Active” in data set [10]. Further, the Drug uptake entry in data set [11] is “Active”; in [12], 50%; in data set [13] it was “Active”; in data set [14], “Active”; in the data set with Brain [15], “Active”; in the data set with Hippocampus [16] it was “Active”. In addition, the Drug uptake is given as 50% in data set [17]; “Active” in the data set on Brain [18]; “Active” with Cortex [19]; “Active” with Cortex [20]; “Active” in the data set with Striatum [21]; “Active” with Thalamus [22]. Besides, the Drug uptake entry in the data set with Macaca mulatta, with Cortex [23], in the data set with Striatum [24], in the data set on Cerebellum [25], with Hippocampus [26] and in the data set on Brain [27] was “Active” in each case. The Drug uptake result is “Active” in the data set with Thalamus [28]; 50% in data set [29]; “Active” in the data set on Cerebellum [30]; “Active” in the data set with Thalamus [31]; “Active” in the data set with Cerebellum [32]; “Active” in the data set on Hippocampus [33]. The metabolised at 5 min in data set [5] amounted to 90%. Also, the Stability result in data set [6] was “Unstable”.
In data set [1], `O=C(Nc1ccc(N2C(=O)c3cccc(I)c3C2=O)c(Cl)c1)c1ccccn1` gave an inhibition of 96%. Further, the IC50 in data set [2] (read-out: IC50) was 0.0263 µM; in data set [2] (read-out: pIC50 (converted)), 0.0295 µM.
With `O=C(Nc1ccc(N2C(=O)c3cccc(F)c3C2=O)c(Cl)c1)c1ccccn1`, the outcome in [34], in data set [35] and in data set [36] was Active. Moreover, the inhibition in data set [1] was found to be 99.4%. For the same molecule, the IC50 in [2] (read-out: IC50) stood at 0.0051 µM.
With `O=C(Nc1ccc(N2C(=O)c3cccc(Br)c3C2=O)c(Cl)c1)c1ccccn1`, the inhibition in data set [1] was found to be 96.6%. In addition, the IC50 in [2] (read-out: IC50) is 0.0118 µM.
Molecule `COc1cc(NC(=O)c2ccccn2)ccc1Cl` yielded an inhibition in data set [1] of 100%.
